ChEMBL document CHEMBL3244156, “Analgesic and tranquilizing activity of 5,8-disubstituted 1-tetralone Mannich bases” (1977)
Activity calls are given as the source filed them. The calls are words filed in the database; no cut-off is given here.

What was measured:
Rattus norvegicus [1] = assay: Analgesic activity in rat assessed as median foot shock required to elicit flinch-jump at 32 mg/kg, ip after 2 hrs; type: functional; settings: route intraperitoneal
Procedure, shortened: (§1)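 Series given just before and 0.5 and 2 h after ip dosing. Flinch, squeak and jump were scored. Value is the median shock (mA) that elicits a jump. At least five rats per dose.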

Mus musculus [2] = assay: Analgesic activity in mouse at 100 mg/kg, ip after 2 hrs by hot plate assay; type: functional; settings: route intraperitoneal
Procedure, shortened: (§2)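 Mice dropped into a glass cylinder on an aluminum plate held at 57 °C. Timed from foot contact to first hind-foot flick, with a 10-s limit. Observed 0.5 and 2 h after treatment. Value is % of mice failing to react within the limit. At least ten mice per dose.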

Mus musculus [3] = assay: Analgesic activity in mouse assessed as tail-flick latency period at 100 mg/kg, ip after 2 hrs by tail flick test; type: functional; settings: route intraperitoneal
Mus musculus [4] = assay: Analgesic activity in mouse at 32 mg/kg, ip after 2 hrs by hot plate assay; type: functional; settings: route intraperitoneal; procedure, shortened: as §2
Mus musculus [5] = assay: Analgesic activity in mouse assessed as tail-flick latency period at 32 mg/kg, ip after 2 hrs by tail flick test; type: functional; settings: route intraperitoneal
Mus musculus [6] = assay: Neuroleptic activity in ip dosed mouse assessed as inhibition of amphetamine-induced mortality; type: functional
Procedure, shortened: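 Aggregated mice in groups of ten given amphetamine. Value is an ED50 estimate for blocking lethality, bracketed between a dose where <5/10 died and a dose where >5/10 died.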

Rattus norvegicus [7] = assay: Neuroleptic activity in ip dosed rat assessed as drug required for blocking discriminated jump-out avoidance behavior in after 1 hr; type: functional
Procedure, shortened: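 Rats trained in discriminated jump-out avoidance and tested 1 h after dosing. Value is an estimated ED50 for blocking avoidance.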

Canis familiaris [8] = assay: Analgesic activity in dog assessed as rippling of skin at 10 mg/kg, po after 2 hrs by radiant heat assay; type: functional, Canis lupus familiaris
Procedure, shortened: (§3)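 Dogs held in a harness with a shaved mid-back patch placed under a concealed radiant heat source. Endpoint is the latency from heat onset to skin "rippling". Baseline latency measured in each dog, then retested at 0.5 and 2 h after dosing. Result expressed as % of control.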

Rattus norvegicus [9] = assay: Analgesic activity in rat assessed as median foot shock required to elicit flinch-jump at 10 mg/kg, ip after 2 hrs; type: functional; settings: route intraperitoneal; procedure, shortened: as §1
Rattus norvegicus [10] = species on record: Rattus norvegicus; assay: Induction of tolerance development in rat assessed as median foot shock required to elicit flinch-jump; type: functional, organism-based
Rattus norvegicus [11] = assay: Analgesic activity in ip dosed rat assessed as median foot shock required to elicit flinch-jump in presence of naloxone; type: functional, organism-based
Rattus norvegicus [12] = species on record: Rattus norvegicus; assay: Induction of cross-tolerance development in rat assessed as median foot shock required to elicit flinch-jump in presence of morphine; type: functional, organism-based
Canis familiaris [13] = assay: Analgesic activity in dog assessed as rippling of skin at 5 mg/kg, ip after 2 hrs by radiant heat assay; type: functional, Canis lupus familiaris; settings: route intraperitoneal; procedure, shortened: as §3
Rattus norvegicus [14] = assay: Analgesic activity in rat assessed as median foot shock required to elicit flinch-jump at 17.8 mg/kg, po after 2 hrs; type: functional
Canis familiaris [15] = assay: Analgesic activity in dog assessed as rippling of skin at 5 mg/kg, po after 2 hrs by radiant heat assay; type: functional, Canis lupus familiaris; procedure, shortened: as §3

Row | Structure (SMILES) | Activity (Rattus norvegicus [1]) [mA] | Activity (Mus musculus [2]) [%] | Activity (Mus musculus [3]) [%] | other results
1 | COc1ccc(OC)c2c1CCC(CN1CCCCC1)C2=O.Cl (configuration not stated) | 2.2 | 0 | 22 | –
2 | CCOc1ccc(Cl)c2c1CCC(CN1CCOCC1)C2=O.Cl (configuration not stated) | 2.2 | 10 | 20 | –
3 | COc1ccc(F)c2c1CCC(CN1CCCCC1)C2=O.Cl (configuration not stated) | 1.6 | – | – | Activity (Mus musculus [4]): 60%; Activity (Mus musculus [5]): 10%
4 | CCOc1ccc(Cl)c2c1CCC(CN1CCCCC1)C2=O.Cl (configuration not stated) | 0.6 | 33 | 33 | –
5 | Cl.O=C1c2ccccc2CCC1CN1CCOCC1 (configuration not stated) | 0.6 | 10 | 20 | ED50 (Mus musculus [6]): 32 mg/kg; ED50 (Rattus norvegicus [7]): > 10 mg/kg; Activity (Canis familiaris [8]): 90%
6 | CN(C)CCCN1c2ccccc2Sc2ccc(Cl)cc21 [CHLORPROMAZINE] | – | – | – | ED50 (Mus musculus [6]): 1 mg/kg; ED50 (Rattus norvegicus [7]): 3.2 mg/kg
7 | COc1ccc(C)c2c1CCC(CN(C)C)C2=O.Cl (configuration not stated) | 0.6 | – | – | –
8 | CCc1c(C)[nH]c2c1C(=O)C(CN1CCOCC1)CC2 (configuration not stated) [MOLINDONE] | – | – | – | ED50 (Mus musculus [6]): 3.2 mg/kg; ED50 (Rattus norvegicus [7]): 3.2 mg/kg
9 | COc1ccc(Cl)c2c1CCC(CN1CCCC1)C2=O.Cl (configuration not stated) | >2.2 | 30 | 0 | ED50 (Mus musculus [6]): 10 mg/kg; ED50 (Rattus norvegicus [7]): > 178 mg/kg; Activity (Rattus norvegicus [9]): 1.2 mA; Activity (Canis familiaris [8]): 160%; Activity (Rattus norvegicus [10]): inactive; Activity (Rattus norvegicus [11]): Active; Activity (Rattus norvegicus [12]): inactive
10 | COc1ccc(F)c2c1CCC(CN1CCCC1)C2=O.Cl (configuration not stated) | 1.2 | 50 | 0 | –
11 | CCNCC1CCc2c(OC)ccc(Cl)c2C1=O.Cl (configuration not stated) | >2.2 | – | – | Activity (Rattus norvegicus [9]): 2.2 mA; Activity (Mus musculus [4]): 40%; Activity (Mus musculus [5]): 0%
12 | COc1ccc(Cl)c2c1CCC(C(C)N1CCOCC1)C2=O.Cl (configuration not stated) | 0.6 | 0 | 0 | –
13 | COc1ccc(Cl)c2c1CCC(CN1CCC(c3ccccc3)CC1)C2=O.Cl (configuration not stated) | >2.2 | 20 | 10 | Activity (Rattus norvegicus [9]): 2.2 mA
14 | Cl.O=C1c2ccccc2CCC1CN1CCCCC1 (configuration not stated) | 0.8 | 0 | 0 | ED50 (Mus musculus [6]): > 100 mg/kg; ED50 (Rattus norvegicus [7]): > 32 mg/kg
15 | COc1ccc(Cl)c2c1CCC(CN1CCC(O)(c3ccccc3)CC1)C2=O.Cl (configuration not stated) | >2.2 | 60 | 0 | Activity (Rattus norvegicus [9]): 1.2 mA
16 | COc1ccc(F)c2c1CCC(CN1CCOCC1)C2=O.Cl (configuration not stated) | 1.2 | 30 | 10 | –
17 | COc1ccc(Cl)c2c1CCC(CN1CCCCC1)C2=O.Cl (configuration not stated) | >2.2 | 0 | 0 | ED50 (Mus musculus [6]): 10 mg/kg; ED50 (Rattus norvegicus [7]): 32 mg/kg; Activity (Rattus norvegicus [9]): 2.2 mA; Activity (Canis familiaris [8]): 110%
18 | CCOC(=O)N1CCN(CC2CCc3c(OC)ccc(Cl)c3C2=O)CC1.O=C(O)/C=C\C(=O)O (configuration not stated) | 0.6 | 0 | 0 | –
19 | COc1ccc(Cl)c2c1CCC(C(c1ccccc1)N1CCCCC1)C2=O.Cl (configuration not stated) | 0.6 | 30 | 0 | –
20 | COc1cccc2c1CCC(CN(C)C)C2=O.Cl (configuration not stated) | 1.2 | 0 | 0 | –
21 | CCOc1ccc(Cl)c2c1CCC(CN(C)C)C2=O.Cl (configuration not stated) | 0.6 | 0 | 0 | –
22 | COc1ccc(Cl)c2c1C(C)CC(CN1CCOCC1)C2=O.Cl (configuration not stated) | 0.8 | 30 | 40 | –
23 | COc1ccc(Cl)c2c1CCC(C(c1ccccc1)N1CCOCC1)C2=O.Cl (configuration not stated) | 0.6 | 0 | 0 | –
24 | COc1ccc(C)c2c1CCC(CN1CCOCC1)C2=O.Cl (configuration not stated) | 0.6 | 10 | 0 | –
25 | COc1ccc(OC)c2c1CCC(CN(C)C)C2=O.Cl (configuration not stated) | 0.6 | 10 | 0 | –
26 | COc1ccc(C)c2c1CCC(CN1CCCCC1)C2=O.Cl (configuration not stated) | >2.2 | – | – | Activity (Rattus norvegicus [9]): 2.2 mA; Activity (Mus musculus [4]): 40%; Activity (Mus musculus [5]): 30%
27 | CNCC1CCc2c(OC)ccc(Cl)c2C1=O.Cl (configuration not stated) | >2.2 | 10 | 0 | Activity (Rattus norvegicus [9]): 1.2 mA
28 | COc1ccc(Cl)c2c1CC(CN1CCCC1)C2=O.Cl (configuration not stated) | 0.6 | 0 | 0 | –

Row | Structure (SMILES) | Activity (Rattus norvegicus [1]) [mA] | Activity (Mus musculus [2]) [%] | Activity (Mus musculus [3]) [%] | other results
29 | COc1ccc(Cl)c2c1CCC(CN1CCOCC1)C2=O.O=C(O)/C=C\C(=O)O (configuration not stated) | 2.2 | 0 | 20 | ED50 (Mus musculus [6]): 32 mg/kg; ED50 (Rattus norvegicus [7]): 0.32 mg/kg; Activity (Canis familiaris [8]): 140%
30 | COc1ccc(Cl)c2c1CCC(C(C)N1CCCCC1)C2=O.Cl (configuration not stated) | 0.6 | 20 | 0 | –
31 | COc1ccc(C)c2c1CCC(CN1CCCC1)C2=O.Cl (configuration not stated) | 2.2 | 12.5 | 50 | –
32 | COc1ccc(OC)c2c1CCC(CN1CCCC1)C2=O.Cl (configuration not stated) | 1.2 | 0 | 0 | –
33 | COc1ccc(Cl)c2c1C(C)CC(CN1CCCCC1)C2=O.Cl (configuration not stated) | 1.2 | – | – | –
34 | C=CCNCC1CCc2c(OC)ccc(Cl)c2C1=O.Cl (configuration not stated) | >2.2 | – | – | Activity (Rattus norvegicus [9]): 2.2 mA; Activity (Mus musculus [4]): 0%; Activity (Mus musculus [5]): 0%
35 | CCOc1ccc(Cl)c2c1CCC(CN1CCCC1)C2=O.Cl (configuration not stated) | 0.6 | 30 | 60 | –
36 | CCN(CC)CC1CCc2c(OC)ccc(Cl)c2C1=O.O=C(O)/C=C\C(=O)O (configuration not stated) | 0.6 | 20 | 0 | –
37 | CN(C)CC1CCc2ccccc2C1=O.Cl (configuration not stated) | 1.2 | 10 | 0 | ED50 (Mus musculus [6]): 32 mg/kg; ED50 (Rattus norvegicus [7]): > 10 mg/kg; Activity (Canis familiaris [8]): 70%
38 | CCOC(=O)C1(c2ccccc2)CCN(C)CC1 [MEPERIDINE] | 1.2 | 50 | 70 | ED50 (Rattus norvegicus [7]): 10 mg/kg; Activity (Canis familiaris [13]): 150%
39 | COc1ccc(Cl)c2c1CCC(C)(CN1CCOCC1)C2=O.Cl (configuration not stated) | 0.6 | – | – | –
40 | COc1ccc(Cl)c2c1CC(CN1CCOCC1)C2=O.Cl (configuration not stated) | 0.6 | 0 | 0 | –
41 | COc1cccc2c1CCC(CN1CCOCC1)C2=O.Cl (configuration not stated) | 0.6 | – | – | –
42 | COc1cccc2c1CCC(CN1CCCC1)C2=O.Cl (configuration not stated) | 0.8 | 0 | 0 | –
43 | COc1ccc(Cl)c2c1CCC(CN(C)C)C2=O.Cl (configuration not stated) | 2.2 | 0 | 10 | ED50 (Mus musculus [6]): 32 mg/kg; ED50 (Rattus norvegicus [7]): > 178 mg/kg; Activity (Canis familiaris [8]): 130%
44 | COc1ccc(Cl)c2c1CC(CN1CCCCC1)C2=O.Cl (configuration not stated) | 0.6 | 0 | 0 | –
45 | Cl.O=C1c2ccccc2CCC1CN1CCCC1 (configuration not stated) | 1.2 | 0 | 10 | ED50 (Mus musculus [6]): 32 mg/kg; ED50 (Rattus norvegicus [7]): > 10 mg/kg; Activity (Canis familiaris [8]): 100%
46 | COc1ccc(Cl)c2c1CCC(CN1CCCCCC1)C2=O.Cl (configuration not stated) | 1.2 | 0 | 0 | –
47 | COc1ccc(OC)c2c1CCC(CN1CCOCC1)C2=O.Cl (configuration not stated) | 0.6 | 10 | 0 | –
48 | COc1ccc(Cl)c2c1CC(CN(C)C)C2=O.Cl (configuration not stated) | 0.6 | 20 | 30 | –
49 | CN1CCN(CC/C=C2/c3ccccc3Sc3ccc(S(=O)(=O)N(C)C)cc32)CC1 [THIOTHIXENE] | – | – | – | ED50 (Mus musculus [6]): 0.32 mg/kg; ED50 (Rattus norvegicus [7]): 3.2 mg/kg
50 | COc1ccc(Cl)c2c1CCC(CNC1CCCCC1)C2=O.Cl (configuration not stated) | >2.2 | – | 0 | Activity (Rattus norvegicus [9]): 1.2 mA
51 | COc1ccc(F)c2c1CCC(CN(C)C)C2=O.Cl (configuration not stated) | 0.6 | 50 | 0 | –
52 | CCC(=O)O[C@](Cc1ccccc1)(c1ccccc1)[C@H](C)CN(C)C [PROPOXYPHENE] | – | 30 | 70 | Activity (Rattus norvegicus [14]): 1.2%; Activity (Canis familiaris [15]): 100%
53 | CCOC1(c2ccccc2)CCN(CC2CCc3c(OC)ccc(Cl)c3C2=O)CC1.Cl (configuration not stated) | 1.2 | 0 | 0 | –
54 | COc1ccc(Cl)c2c1CCC(C)(CN1CCCCC1)C2=O.Cl (configuration not stated) | 0.6 | – | – | –
55 | COc1cccc2c1CCC(CN1CCCCC1)C2=O.Cl (configuration not stated) | 0.8 | – | – | –
